In ChEMBL document CHEMBL4368905, “5,6,7,8-Tetrahydro-1,6-naphthyridine Derivatives as Potent HIV-1-Integrase-Allosteric-Site Inhibitors” (J Med Chem, 2019):

Legend:
[1] = Cytotoxicity against human MT2 cells assessed as reduction in cell viability after 4 days by XTT assay; type: cell-based
Summary of the method: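 Cytotoxicity in MT-2 cells, test compound up to a maximal concentration of 40 μM.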

[2] = tested on: Human immunodeficiency virus 1; assay: Antiviral activity against wild type HIV-1 NL4-3 infected in human MT2 cells after 5 days by dual luciferase reporter gene assay; type: functional, organism-based; details: Human immunodeficiency virus 1, NL4-3, MT2, 120 h
Summary of the method: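 HIV-1 NL4-3 replication (viral outgrowth) in MT-2 cells. EC50 from multiple replicates.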

[3] = Displacement of [3H]-2-tert-butoxy-2-(2-methyl-4-p-tolylquinolin-3-yl)acetic acid from LEDGF/p75 binding site of HIV1 integrase preincubated with radioligand for 1 hr followed by compound addition and measured after 1 hr by microbeta counting assay; parameters: species or system Human immunodeficiency virus 1
Summary of the method: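 Displacement of tritiated ligand from the LEDGF/p75 binding site on integrase. IC50 from a single replicate.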

[4] = Clearance in rat at 1 mg/kg, iv or 5 mg/kg, po by LC-MS/MS analysis; type: ADME, organism-based; details: in vivo
Summary of the method: (§1)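 Rats dosed 1 mg/kg IV and 5 mg/kg PO. Clearance, Vss and oral bioavailability derived from these profiles.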

[5] = Volume of distribution at steady state in rat at 1 mg/kg, iv or 5 mg/kg, po by LC-MS/MS analysis; type: ADME, organism-based; details: in vivo, read-out: Vdss; summary of the method: as §1
[6] = tested on: Human immunodeficiency virus 1; assay: Antiviral activity against HIV-1 NL4-3 harboring integrase T124A mutant infected in human MT2 cells after 5 days by dual luciferase reporter gene assay; type: functional, organism-based; details: Human immunodeficiency virus 1, NL4-3, MT2, 120 h
Summary of the method: (§2)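 NL4-3 HIV-1 carrying integrase substitutions engineered into the pol gene. The assay measures inhibition of viral outgrowth in MT-2 cell culture, and the value is reported as EC50.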

[7] = tested on: Human immunodeficiency virus 1; assay: Antiviral activity against HIV-1 NL4-3 harboring integrase T124N mutant infected in human MT2 cells after 5 days by dual luciferase reporter gene assay; type: functional, organism-based; details: Human immunodeficiency virus 1, NL4-3, MT2, 120 h; summary of the method: as §2
[8] = tested on: Human immunodeficiency virus 1; assay: Antiviral activity against HIV-1 NL4-3 harboring integrase T125A mutant infected in human MT2 cells after 5 days by dual luciferase reporter gene assay; type: functional, organism-based; details: Human immunodeficiency virus 1, NL4-3, MT2, 120 h; summary of the method: as §2
[9] = tested on: Human immunodeficiency virus 1; assay: Antiviral activity against HIV-1 NL4-3 harboring integrase T124A/T125A double mutant infected in human MT2 cells after 5 days by dual luciferase reporter gene assay; type: functional, organism-based; details: Human immunodeficiency virus 1, NL4-3, MT2, 120 h; summary of the method: as §2
[10] = tested on: Human immunodeficiency virus 1; assay: Antiviral activity against HIV-1 NL4-3 harboring integrase T124A/T125N double mutant infected in human MT2 cells after 5 days by dual luciferase reporter gene assay; type: functional, organism-based; details: Human immunodeficiency virus 1, NL4-3, MT2, 120 h; summary of the method: as §2
[11] = Oral bioavailability in rat at 5 mg/kg by LC-MS/MS analysis; type: ADME, organism-based; details: in vivo; summary of the method: as §1
[12] = Metabolic stability in rat liver microsomes assessed as parent compound remaining at 0.5 uM after 10 mins in presence of NADPH by LC-MS/MS analysis; type: ADME, Microsome; details: read-out: Stability
Summary of the method: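 Rat liver microsomes, compound at 0.5 μM, incubated 10 minutes. Read-out is percent of parent remaining.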

| Compound | CC50 at 96 h [1] [µM] | EC50 [2] [nM] | IC50 [3] [nM] | clearance [4] [mL/min/kg] | Vd [5] [L/kg] | also measured |
| --- | --- | --- | --- | --- | --- | --- |
| Cc1ccc(-c2c(C(OC(C)(C)C)C(=O)O)c(C)nc3ccccc23)cc1 (stereo not drawn) | > 40 | 150 |  |  |  |  |
| Cc1ccc(CCCN2CCc3nc(C)c([C@H](OC(C)(C)C)C(=O)O)c(-c4cc(F)c5c(c4C)CCCO5)c3C2)cc1F | > 40 | 1 | 11 |  |  |  |
| Cc1ccc(-c2c3c(nc(C)c2C(OC(C)(C)C)C(=O)O)CCN(c2cccc(-c4ccccc4)c2)C3)cc1 (stereo not drawn) | > 40 | 280 | 430 |  |  |  |
| Cc1nc2c(c(-c3cc(F)c4c(c3C)CCCO4)c1[C@H](OC(C)(C)C)C(=O)O)CN(CCCc1ccccc1F)CC2 | > 40 | 1 | 8 |  |  |  |
| Cc1ccc(-c2c3c(nc(C)c2[C@H](OC(C)(C)C)C(=O)O)CCN(C(=O)CCc2ccccc2)C3)cc1 | > 40 | 340 | 760 | 163 | 2 |  |
| Cc1ccc(-c2c3c(nc(C)c2[C@H](OC(C)(C)C)C(=O)O)CCN(C(=O)NCc2ccccc2)C3)cc1 | > 40 | 500 | 310 |  |  |  |
| Cc1ccc(-c2c3c(nc(C)c2[C@H](OC(C)(C)C)C(=O)O)CCN(CCCc2ccccc2)C3)cc1 | > 40 | 10 | 70 | 171 | 16 | EC50 [6]: 17 nM; EC50 [7]: 20 nM; EC50 [8]: 21 nM; EC50 [9]: 34 nM; EC50 [10]: 31 nM |
| Cc1ccc(-c2c3c(nc(C)c2[C@H](OC(C)(C)C)C(=O)O)CCN(c2ccc(-c4ccccc4)cc2)C3)cc1 | > 40 | 320 | 220 |  |  |  |
| Cc1ccc(-c2c3c(nc(C)c2[C@H](OC(C)(C)C)C(=O)O)CCN(Cc2ccccc2)C3)cc1 | > 40 | 300 | 830 | 21 | 7 | bioavailability [11]: 35% |
| Cc1ccccc1CCCN1CCc2nc(C)c([C@H](OC(C)(C)C)C(=O)O)c(-c3cc(F)c4c(c3C)CCCO4)c2C1 | > 40 | 2 | 19 |  |  |  |
| CC(=O)N1CCc2nc(C)c(C(OC(C)(C)C)C(=O)O)c(-c3ccc(C)cc3)c2C1 (stereo not drawn) | > 40 | 1900 | 17000 |  |  |  |
| Cc1ccc(-c2c3c(nc(C)c2[C@H](OC(C)(C)C)C(=O)O)CCN(CCOc2ccccc2)C3)cc1 | > 40 | 200 | 170 |  |  |  |
| Cc1ccc(-c2c3c(nc(C)c2C(OC(C)(C)C)C(=O)O)CCN(Cc2ccccc2-c2ccccc2)C3)cc1 (stereo not drawn) | > 40 | 70 | 80 | 24 | 9 | bioavailability [11]: 25% |
| Cc1ccc(-c2c3c(nc(C)c2C(OC(C)(C)C)C(=O)O)CCN(CCCC2CCCC2)C3)cc1 (stereo not drawn) | > 40 | 39 | 240 | 152 | 66 | bioavailability [11]: 32% |
| Cc1ccc(-c2c3c(nc(C)c2[C@H](OC(C)(C)C)C(=O)O)CCN(C(=O)OCc2ccccc2)C3)cc1 | > 40 | 230 | 140 | 118 | 19 | bioavailability [11]: 71% |
| COC(=O)N1CCc2nc(C)c(C(OC(C)(C)C)C(=O)O)c(-c3ccc(C)cc3)c2C1 (stereo not drawn) | > 40 | 1600 | 4200 |  |  |  |
| Cc1nc2c(c(-c3cc(F)c4c(c3C)CCCO4)c1[C@H](OC(C)(C)C)C(=O)O)CN(CCCc1ccccc1)CC2 | > 40 | 4 | 16 | 82 | 6 | EC50 [7]: 6 nM; EC50 [8]: 7 nM; EC50 [9]: 6 nM; remaining at 10 min, 0.5 µM [12]: 78%; bioavailability [11]: 10% |
| CCCCCN1CCc2nc(C)c(C(OC(C)(C)C)C(=O)O)c(-c3ccc(C)cc3)c2C1 (stereo not drawn) | > 40 | 210 | 1100 |  |  |  |
| Cc1ccc(-c2c3c(nc(C)c2[C@H](OC(C)(C)C)C(=O)O)CCN(CCc2ccccc2)C3)cc1 | > 40 | 240 | 850 |  |  |  |
| Cc1ccc(-c2c3c(nc(C)c2[C@H](OC(C)(C)C)C(=O)O)CCN(C/C=C/c2ccccc2)C3)cc1 | > 40 | 120 | 160 |  |  |  |
| Cc1ccc(-c2c3c(nc(C)c2C(OC(C)(C)C)C(=O)O)CCN(C)C3)cc1 (stereo not drawn) | > 40 | 2100 | 5800 |  |  |  |
| Cc1ccc(-c2c3c(nc(C)c2C(OC(C)(C)C)C(=O)O)CCN(S(C)(=O)=O)C3)cc1 (stereo not drawn) | > 40 | 2600 | 2200 |  |  |  |
| Cc1cccc(CCCN2CCc3nc(C)c([C@H](OC(C)(C)C)C(=O)O)c(-c4cc(F)c5c(c4C)CCCO5)c3C2)c1 | > 40 | 2 | 29 |  |  |  |
| Cc1nc2c(c(-c3cc(F)c4c(c3C)CCCO4)c1[C@H](OC(C)(C)C)C(=O)O)CN(CCCc1cccc(F)c1)CC2 | > 40 | 4 | 44 |  |  |  |
| Cc1ccc(-c2c3c(nc(C)c2[C@H](OC(C)(C)C)C(=O)O)CCN(c2ccccc2)C3)cc1 | > 40 | 470 | 230 | 24 | 3 |  |
| Cc1nc2c(c(-c3cc(F)c4c(c3C)CCCO4)c1[C@H](OC(C)(C)C)C(=O)O)CN(CCCc1ccc(F)cc1)CC2 | > 40 | 4 | 15 | 92 | 1 | remaining at 10 min, 0.5 µM [12]: 78%; bioavailability [11]: 10% |
| Cc1ccc(CCCN2CCc3nc(C)c([C@H](OC(C)(C)C)C(=O)O)c(-c4cc(F)c5c(c4C)CCCO5)c3C2)cc1 | > 40 | 2 | 12 |  |  |  |
| Cc1nc2c(c(-c3cc(F)c4c(c3C)CCCO4)c1[C@H](OC(C)(C)C)C(=O)O)CN(CC1CC1c1ccccc1)CC2 (mixture of isomers) | > 40 | 5 | 24 |  |  |  |
| Cc1nc2c(c(-c3cc(F)c4c(c3C)CCCO4)c1[C@H](OC(C)(C)C)C(=O)O)CN(CCCc1ccncc1)CC2 (single isomer, unassigned; atropisomer) | > 40 | 58 | 40 |  |  |  |
| Cc1nc2ccccc2c(-c2ccc3c4c(ccnc24)CCO3)c1[C@H](OC(C)(C)C)C(=O)O [BI-224436] | > 40 | 52 | 71 |  |  |  |
